Results from paper PMC6345172 (Cancer letters, 2018).

Key:
AGS cells = assay: MTT cell proliferation assay, AGS; assay type: cell-based; details: Homo sapiens, 72 h, read-out: IC50 on AGS cells
Method in brief: (§1)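 Cells seeded overnight in 96-well plates, then exposed to a range of test compound concentrations for 72 h. MTT added for 2 h, medium removed, formazan dissolved in DMSO, and OD570 read. Viability normalized to untreated cells from the same experiment. IC50 calculated from concentration–response data. MTT run in triplicate; means ± SEM of three experiments.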

MKN45 cells = assay: MTT cell proliferation assay, MKN45; assay type: cell-based; details: Homo sapiens, MKN-45, 72 h, read-out: IC50 on MKN45 cells
Method in brief: as §1

For `COc1ccc(CCCOC(Cn2ccnc2)c2ccc(OC)cc2)cc1` (centres unmarked) [SKF96365], the IC50 (AGS cells) was 27.8 ± 1.1 µM and the IC50 (MKN45 cells) was 13.7 ± 0.8 µM.
